# Experimental data reported in article PMC10100262 (Chemmedchem, 2022).
# Legend:
# Determination of log D = type: physicochemical; settings: pH 7.4
# Outline: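 68Ga-labeled peptide conjugate, molar activity adjusted to 1 GBq/μmol, 0.7–1 MBq per test. Partitioned between 1-octanol and 0.05 M phosphate buffer pH 7.4 by vigorous shaking for 2 min. Phases separated by centrifugation; equal aliquots of each phase γ-counted. Run thrice, each in triplicate.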
# [1] = type: in vitro ADME; settings: pooled human serum, 37 °C; activity in precipitated serum protein pellet
# Outline: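 68Ga-labeled peptide conjugate (20–25 MBq; molar activity set to 1 GBq/μmol) incubated in pooled human serum at 37 °C. Samples taken at 15-min intervals into an equal volume of ice-cold ethanol, held 1 min on ice and centrifuged 90 s. Activity measured in pellet and supernatant; supernatant analyzed by radio-HPLC. Three experiments per radioligand.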
Structure (SMILES),logD (Determination of log D; 1‐octanol/phosphate buffer),protein‐associated activity (protein‐bound activity fraction) [1] [%],logD (Determination of log D)
"C[C@@H](O)[C@H](NC(=O)[C@@H]1CSSC[C@H](NC(=O)[C@@H](Cc2ccccc2)NC(=O)CN2CCN(CC(=O)O)CCN(CC(=O)O)CCN(CC(=O)O)CC2)C(=O)N[C@@H](Cc2ccc(O)cc2)C(=O)N[C@H](Cc2c[nH]c3ccccc23)C(=O)N[C@@H](CCCCN)C(=O)N[C@@H]([C@@H](C)O)C(=O)N1)C(=O)O [[^68Ga]Ga‐8, metal not drawn]",-4.09 ± 0.07,19.7±2.2,
"C[C@@H](O)[C@H](NC(=O)[C@@H]1CSSC[C@H](NC(=O)[C@@H](Cc2ccccc2)NC(=O)CCC(C(=O)O)N2CCN3CCN(CCN(CC(=O)O)CC3)CC2)C(=O)N[C@@H](Cc2ccc(O)cc2)C(=O)N[C@H](Cc2c[nH]c3ccccc23)C(=O)N[C@@H](CCCCN)C(=O)N[C@@H]([C@@H](C)O)C(=O)N1)C(=O)O (some centres unmarked) [[^68Ga]Ga‐11, metal not drawn]",,15.7±3.6,-3.02 ± 0.08
"C[C@@H](O)[C@H](NC(=O)[C@@H]1CSSC[C@H](NC(=O)[C@@H](Cc2ccccc2)NC(=O)CCC(C(=O)O)N2CCN(CC(=O)O)CCN(CC(=O)O)CCN(CC(=O)O)CC2)C(=O)N[C@@H](Cc2ccc(O)cc2)C(=O)N[C@H](Cc2c[nH]c3ccccc23)C(=O)N[C@@H](CCCCN)C(=O)N[C@@H]([C@@H](C)O)C(=O)N1)C(=O)O (some centres unmarked) [[^68Ga]Ga‐9, metal not drawn]",,29.0±3.5,-4.11 ± 0.11
"C[C@@H](O)[C@H](NC(=O)[C@@H]1CSSC[C@H](NC(=O)[C@@H](Cc2ccccc2)NC(=O)CC[C@H](C(=O)O)N2CCN(CC(=O)O)CCN(CC(=O)O)CC2)C(=O)N[C@@H](Cc2ccc(O)cc2)C(=O)N[C@H](Cc2c[nH]c3ccccc23)C(=O)N[C@@H](CCCCN)C(=O)N[C@@H]([C@@H](C)O)C(=O)N1)C(=O)O [[^68Ga]Ga‐10, metal not drawn]",-3.72 ± 0.02,16.9±3.5,
